Measurements as given in ChEMBL document CHEMBL3526049 (Drug Metab Dispos, 2012).

How the values were obtained:
Assay type in all cases: ADME, organism-based
[1] = Half life in BCRP knockout Sprague-Dawley rat at 20 mg/kg, po by LC-MS/MS analysis; set-up: dose 20 mg/kg, route oral; details: in vivo
Method in brief: (§1)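 Male Sprague-Dawley knockout rats or wild-type rats matched for age and weight, with femoral artery and vein cannulas. Crossover design: sulfasalazine 5 mg/kg iv bolus (water, pH 9–10) on day 0, then 20 mg/kg oral gavage (0.5% carboxymethyl cellulose in PBS, pH 7.4) on day 3. Arterial plasma collected 0–24 h. Sulfasalazine and sulfapyridine measured by LC-MS/MS; noncompartmental parameters; mean ± S.D., n = 4 to 8.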

[2] = AUC (infinity) in BCRP knockout Sprague-Dawley rat at 20 mg/kg, po by LC-MS/MS analysis; set-up: time infinity, dose 20 mg/kg, route oral; details: plasma
Method in brief: (§2)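 Male Sprague-Dawley knockout or age/weight-matched wild-type rats with femoral artery and vein cannulas. Crossover design: day 0 i.v. bolus 5 mg/kg sulfasalazine in water at pH 9–10, then day 3 gavage 20 mg/kg in 0.5% carboxymethyl cellulose/PBS pH 7.4. Arterial plasma was sampled to 24 h. Sulfasalazine and sulfapyridine were measured by LC-MS/MS (1–5000 ng/ml). Parameters are noncompartmental; n = 4–8, mean ± S.D.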

[3] = Half life in MRP2-deficient Wistar rat at 5 mg/kg, iv by LC-MS/MS analysis; set-up: dose 5 mg/kg, route intravenous; details: in vivo
Method in brief: (§3)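 Male Wistar wild-type rats and Mrp2-deficient TR⁻ rats with femoral artery and vein cannulas. Sulfasalazine given as an iv bolus (5 mg/kg, water at pH 9–10) and by oral gavage, each followed by arterial plasma sampling over 24 h. Sulfasalazine and sulfapyridine measured by LC-MS/MS; noncompartmental parameters; mean ± S.D., n = 3.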

[4] = Volume of distribution at steady state in MDR1A knockout Sprague-Dawley rat at 5 mg/kg, iv by LC-MS/MS analysis; set-up: dose 5 mg/kg, route intravenous; details: in vivo, read-out: Vdss; method in brief: as §1
[5] = Oral bioavailability in BCRP knockout Sprague-Dawley rat at 20 mg/kg by LC-MS/MS analysis; details: in vivo; method in brief: as §1
[6] = Half life in BCRP knockout Sprague-Dawley rat at 5 mg/kg, iv by LC-MS/MS analysis; set-up: dose 5 mg/kg, route intravenous; details: in vivo; method in brief: as §1
[7] = Half life in MDR1A knockout Sprague-Dawley rat at 5 mg/kg, iv by LC-MS/MS analysis; set-up: dose 5 mg/kg, route intravenous; details: in vivo; method in brief: as §1
[8] = Clearance in MRP2-deficient Wistar rat at 5 mg/kg, iv by LC-MS/MS analysis; set-up: dose 5 mg/kg, route intravenous; details: in vivo
Method in brief: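 Male Wistar wild-type or Mrp2-deficient TR⁻ rats with femoral artery and vein cannulas. Sulfasalazine was given as a 5 mg/kg i.v. bolus and as a 20 mg/kg oral dose. Arterial plasma was sampled to 24 h and analysed for parent and sulfapyridine by LC-MS/MS. Noncompartmental parameters; n = 3, mean ± S.D.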

[9] = AUC (infinity) in wild-type Sprague-Dawley rat at 20 mg/kg, po by LC-MS/MS analysis; set-up: time infinity, dose 20 mg/kg, route oral; details: plasma; method in brief: as §2
[10] = AUC (infinity) in MDR1A knockout Sprague-Dawley rat at 20 mg/kg, po by LC-MS/MS analysis; set-up: time infinity, dose 20 mg/kg, route oral; details: plasma; method in brief: as §2
[11] = Half life in wild-type Wistar rat at 5 mg/kg, po by LC-MS/MS analysis; set-up: dose 5 mg/kg, route oral; details: in vivo; method in brief: as §3
[12] = Half life in MRP2 knockout Sprague-Dawley rat at 20 mg/kg, po by LC-MS/MS analysis; set-up: dose 20 mg/kg, route oral; details: in vivo; method in brief: as §1
[13] = Tmax in wild-type Sprague-Dawley rat at 20 mg/kg, po by LC-MS/MS analysis; set-up: dose 20 mg/kg, route oral; details: in vivo
Method in brief: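 Male Sprague-Dawley rats (knockout or wild type, matched for age and weight) with femoral artery and vein cannulas, recovered ≥2 days. In an i.v./oral crossover with a 3-day washout, sulfasalazine was given by oral gavage at 20 mg/kg in 0.5% carboxymethyl cellulose/PBS pH 7.4. Arterial plasma was sampled 0–24 h and analysed by LC-MS/MS (1–5000 ng/ml). Noncompartmental analysis; n = 4 to 8.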

[14] = Tmax in wild-type Wistar rat at 5 mg/kg, po by LC-MS/MS analysis; set-up: dose 5 mg/kg, route oral; details: in vivo
[15] = Clearance in BCRP knockout Sprague-Dawley rat at 5 mg/kg, iv by LC-MS/MS analysis; set-up: dose 5 mg/kg, route intravenous; details: in vivo; method in brief: as §2
[16] = Oral bioavailability in MRP2-deficient Wistar rat at 5 mg/kg by LC-MS/MS analysis; details: in vivo; method in brief: as §3
[17] = AUC (infinity) in wild-type Sprague-Dawley rat at 5 mg/kg, iv by LC-MS/MS analysis; set-up: time infinity, dose 5 mg/kg, route intravenous; details: plasma; method in brief: as §2
[18] = Volume of distribution at steady state in BCRP knockout Sprague-Dawley rat at 5 mg/kg, iv by LC-MS/MS analysis; set-up: dose 5 mg/kg, route intravenous; details: in vivo, read-out: Vdss; method in brief: as §1

SMILES: O=C(O)c1cc(/N=N/c2ccc(S(=O)(=O)Nc3ccccn3)cc2)ccc1O [SULFASALAZINE]
- half-life [1]: 1.9 h
- AUC(0-inf) [2]: 13100 ng·h/mL
- half-life [3]: 4 h
- Vd [4]: 0.285 L/kg
- bioavailability [5]: 30%
- half-life [6]: 1.4 h
- half-life [7]: 1 h
- clearance [8]: 10.9 mL/min/kg
- AUC(0-inf) [9]: 562 ng·h/mL
- AUC(0-inf) [10]: 711 ng·h/mL
- half-life [11]: 2.1 h
- half-life [12]: 3.8 h
- Tmax [13]: 0.25 h
- Tmax [14]: 0.5 h
- clearance [15]: 7.8 mL/min/kg
- bioavailability [16]: 1.5%
- AUC(0-inf) [17]: 8400 ng·h/mL
- Vd [18]: 0.408 L/kg
